Experimental data reported in ChEMBL document CHEMBL1158783, “Neoflavonoids and related constituents from Nepalese propolis and their nitric oxide production inhibitory activity” (J Nat Prod, 2005).
pIC50: −log10 of the molar value.

Legend:
[1] = tested on: J774.1; assay: Inhibition of LPS-induced NO production in mouse J774.1 cells after 24 hrs by Griess reagent assay; format: functional, cell-based; conditions: J774.1, 24 h
Outline: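 J774.1 cells grown in RPMI 1640 with penicillin G, streptomycin and 10% FCS, seeded at 1 × 10⁵ cells/well and left to adhere for 2 h at 37 °C, 5% CO₂. Fresh medium with LPS (10 µg/mL) plus compound was then added for 24 h. Supernatant nitrite was read with Griess reagent (10 min, room temperature, A550), medium-blank corrected, and compared with an LPS-only control. IC50 taken from the mean of four determinations.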

[2] = Cytotoxicity against mouse J774.1 cells at > 50 uM by MTT assay; format: cell-based

SMILES	pIC50 [1]	Activity [2]
C=C[C@H](C1=CC(=O)C(OC)=CC1=O)c1ccccc1	4.99	
C=C[C@@H](c1ccccc1)c1ccc(O)c(O)c1	5.08	
C=C[C@@H](c1ccccc1)[C@@H]1C[C@@H](O)[C@@H](OC)C[C@@H]1O	4.00	
C=C[C@@H](c1ccccc1)[C@@H]1C[C@@H](O)[C@@H](OC)CC1=O	4.88	
C=C[C@H](c1ccccc1)[C@@H]1C[C@@H](O)[C@@H](OC)CC1=O	5.02	
COC1=CC(=O)CCC1(O)C/C=C/c1ccccc1 (stereo not given)	4.72	
C=CC(c1ccccc1)[C@@H]1C[C@H](O)C(OC)=CC1=O (stereo not given in full)	4.31	
C=CC(c1ccccc1)[C@H]1C[C@@H](O)[C@@H](OC)CC1=O (stereo not given in full)	5.02	
COc1cc(O)c(C(=O)c2ccccc2)cc1O [CEAROIN]	4.81	
O=C(/C=C/c1ccc(O)cc1)c1ccc(O)cc1O [ISOLIQUIRITIGENIN]	4.53	

Stronger by pIC50 [1], values ahead:

pIC50 [1]	SMILES	Activity [2]
5.47	COc1ccc2c(c1O)O[C@@H]1c3ccc(O)cc3OC[C@H]21	
5.27	COc1ccc2c(c1)O[C@H]1c3ccc(O)c(O)c3OC[C@@H]21	
6.30	C=CC(c1ccccc1)[C@@H]1C[C@@H](O)C=CC1=O (stereo not given in full)	Active
6.30	C=CC(c1ccccc1)[C@H]1C[C@@H](O)C=CC1=O (stereo not given in full)	Active
5.64	C=CC(c1ccccc1)[C@H]1C[C@@H](O)C[C@@H](OC)C1=O (stereo not given in full)	
5.26	C=C[C@@H](c1ccccc1)c1ccc(O)cc1O	
5.32	O=C(/C=C/c1ccc(O)c(O)c1)OCCc1ccccc1 [CAFFEIC ACID PHENETHYL ESTER]	
5.20	C=CC(c1ccccc1)c1cc(O)c(OC)cc1O (stereo not given) [OBTUSAQUINOL]	
